Consider 20 compounds from ChEMBL document CHEMBL2163211, “Antiviral chromones from the stem of Cassia siamea” (J Nat Prod, 2012).

≈ marks a conversion by molar mass, not a printed value.

Data set [1] in a line: Therapeutic index, ratio of CC50 for human C8166 cells to EC50 for HIV1. To be noted: read-out: Ratio CC50/EC50. The format is cell-based. A digest of the protocol:
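Ratio of CC50 (MTT cytotoxicity in C8166 cells) to EC50, where EC50 comes from an assay of inhibition of HIV-1 cytopathic effects; azidothymidine served as the positive control.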

Data set [2] can be described thus: Cytotoxicity against human C8166 cells by MTT assay. Format: cell-based. A digest of the protocol:
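C8166 cells assessed by MTT, with cytotoxicity expressed as CC50; azidothymidine served as the positive control.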

Data set [3] has as its system Human immunodeficiency virus 1. Kind of data set: Antiviral activity against HIV1 infected in human C8166 cells assessed as inhibition of virus-induced cytopathic effect. Format: functional, organism-based. To be noted: Human immunodeficiency virus 1, C8166. A digest of the protocol: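 HIV-1 cytopathic-effect inhibition assay in C8166 cells gives EC50; cytotoxicity to C8166 cells measured in parallel by MTT to give CC50. Azidothymidine served as positive control.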
For orientation: Protection from cytopathic effect is a common read-out in antiviral testing.

The test system of data set [4] is Tobacco mosaic virus. Kind of data set: Antiviral activity against Tobacco mosaic virus infected in right side leaf of Nicotiana glutinosa at 20 uM after 3 to 4 days by half-leaf method. The format is functional. A digest of the protocol:
(§1)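 Half-leaf assay on N. glutinosa (local lesion host, 5–6-leaf stage, insect-free greenhouse). Purified TMV diluted to 32 μg/mL in 0.01 M PBS, mixed with compound (DMSO stock diluted with water) for 30 min, then rubbed on the left half-leaf; the right half received virus plus equal DMSO as control. Local lesions counted 3 or 4 days later, three repetitions; inhibition = (C−T)/C×100; ningnanmycin positive control.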

In data set [5] the test system is Tobacco mosaic virus. Description: Antiviral activity against Tobacco mosaic virus infected in leaf of Nicotiana glutinosa assessed as protection against viral infection at 20 uM treated 6 hrs before infection. Format: functional. Summed up: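 Protection test: N. glutinosa leaves pretreated with 20 μM compound solution or DMSO solution for 6 h, then inoculated with purified TMV. Local lesions counted on the host leaves and inhibition rate computed from lesion numbers versus the DMSO control.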

In data set [6] the test system is Tobacco mosaic virus. Kind of data set: Antiviral activity against Tobacco mosaic virus infected in right side leaf of Nicotiana glutinosa after 3 to 4 days by half-leaf method. Format: functional, organism-based. Summed up: as §1
In data set [7] the test system is Tobacco mosaic virus. Description: Antiviral activity against Tobacco mosaic virus infected in right side leaf of Nicotiana glutinosa at 160 uM after 3 to 4 days by half-leaf method. The format is functional. Summed up:
as §1

The subject of data set [8] is Tobacco mosaic virus. Kind of data set: Antiviral activity against Tobacco mosaic virus infected in right side leaf of Nicotiana glutinosa at 80 uM after 3 to 4 days by half-leaf method. The format is functional. Summed up: as §1
The test system of data set [9] is Tobacco mosaic virus. Kind of data set: Antiviral activity against Tobacco mosaic virus infected in right side leaf of Nicotiana glutinosa at 40 uM after 3 to 4 days by half-leaf method. The format is functional. A digest of the protocol:
as §1

The subject of data set [10] is Tobacco mosaic virus. Description: Antiviral activity against Tobacco mosaic virus infected in right side leaf of Nicotiana glutinosa at 10 uM after 3 to 4 days by half-leaf method. Format: functional. A digest of the protocol:
as §1

The subject of data set [11] is Tobacco mosaic virus. Kind of data set: Antiviral activity against Tobacco mosaic virus infected in right side leaf of Nicotiana glutinosa at 5 uM after 3 to 4 days by half-leaf method. The format is functional. Summed up: as §1

With `Cc1cc(=O)c2c(O)c(C)c(O)c(C)c2o1`, the selectivity ratio in [1] turned out to be 10.5. Further, in data set [2], half-maximal cytotoxicity (CC50) was put at 57.5 µg/mL (≈ 261 µM). Also, the EC50 in data set [3] is 5.46 µg/mL (≈ 24.8 µM). 20 µM produced 8.6% inhibition in data set [4].
As for `CC1(C)Oc2cc3oc(CO)cc(=O)c3c(O)c2C[C@@H]1O[C@@H]1O[C@H](CO)[C@@H](O)[C@H](O)[C@H]1O`, the selectivity ratio in [1] was > 109. Moreover, the CC50 in data set [2] was > 200 µg/mL.
For the compound `COc1cc2oc(C)cc(=O)c2c(O)c1CC=C(C)C`, the selectivity ratio in [1] was determined as 15.2. Besides, half-maximal cytotoxicity in data set [2] (CC50) was put at 74.3 µg/mL (≈ 271 µM). The EC50 in data set [3] was 4.89 µg/mL (≈ 17.8 µM). The inhibition at 20 µM in data set [4] came out at 8.7%.
For the compound `Cc1cc(=O)c2c(CC(C)O[C@@H]3O[C@H](CO)[C@@H](O)[C@H](O)[C@H]3O)cc(O)cc2o1` (some centres undefined), the selectivity ratio in [1] came out at 63.3. In addition, the midpoint of cytotoxicity in data set [2], the CC50, lay at 118 µg/mL (≈ 299 µM). Moreover, the EC50 in [3] is 1.87 µg/mL (≈ 4.72 µM). Moreover, at 20 µM the inhibition in data set [4] was 8.6%.
The matching figures for `COc1cc2c(c3oc(C)cc(=O)c13)C=CC(C)(C)O2`: 8.3, 37.3 µg/mL (≈ 137 µM), 4.49 µg/mL (≈ 16.5 µM) and 9.2%.
The corresponding values for `CC(=O)Cc1cc(O)cc2oc(C)cc(=O)c12` are 13.5, 88.7 µg/mL (≈ 382 µM), 6.58 µg/mL (≈ 28.3 µM) and 6.7%.
The matching figures for `CC(=O)[C@@H]1c2cc(O)cc(O)c2C(=O)C[C@]1(C)O`: 28, 88.3 µg/mL (≈ 353 µM), 3.16 µg/mL (≈ 12.6 µM) and 6.4%.
With `CC1=CC2(O)OC(C)=Cc3cc(O)cc(c32)O1` (centres undefined) [BARAKOL], the selectivity ratio in [1] came to 17.1. The same compound showed a CC50 in data set [2] of 73.4 µg/mL (≈ 316 µM). The EC50 in data set [3] is 4.28 µg/mL (≈ 18.4 µM). Moreover, the inhibition at 20 µM in data set [4] was 9%.
Regarding `CNCC(=O)N[C@@H](CO)C(=O)N[C@H]1[C@H](O)[C@@H](O)[C@H](n2ccc(N)nc2=O)O[C@@H]1C(N)=O` [NINGNANMYCIN], the results for the inhibition at 20 µM in [5] and in data set [4] were 27.4% and 30.2%, respectively. The compound further displayed an IC50 in data set [6] of 49.9 µM. This compound also yielded an inhibition at 160 µM in data set [7] of 82.7%. In data set [8], this compound registered an inhibition at 80 µM of 61.3%. In data set [9], this compound showed an inhibition at 40 µM of 48.3%. This compound returned an inhibition at 10 µM in data set [10] of 22.6%. Moreover, the inhibition at 5 µM in data set [11] stood at 11.8%.
Regarding `COc1cc2c(c3oc(C(=O)O)cc(=O)c13)C=CC(C)(C)O2` [PERFORATIC ACID], the selectivity ratio in [1] was found to be 2.3. This compound returned a CC50 in data set [2] of 26.5 µg/mL (≈ 87.7 µM). Moreover, the EC50 in data set [3] was determined as 11.5 µg/mL (≈ 38.2 µM). In addition, the values for the inhibition at 20 µM in [5] and in data set [4] were 10.2% and 13.6%, respectively. In data set [6], this compound showed a half-inhibitory concentration (IC50) of 127 µM. The same compound registered an inhibition at 160 µM in [7] of 54.7%. Besides, the inhibition at 80 µM in data set [8] is 36.8%. Besides, testing at 40 µM in data set [9] gave an inhibition of 25.4%. Moreover, at 10 µM the inhibition in [10] was 9.27%. This compound registered an inhibition at 5 µM in [11] of 5.62%.
Take `CC(=O)Cc1cc(O)cc2oc(C(=O)CCO)cc(=O)c12` [SIAMCHROMONES A]: the selectivity ratio in [1] worked out at 26. The CC50 in data set [2] was determined as 127 µg/mL (≈ 436 µM). Moreover, in [3], the EC50 was 4.87 µg/mL (≈ 16.8 µM). For the same compound, the inhibition at 20 µM in data set [5] worked out at 18.4%; in data set [4], 15.2%. Also, in [6], the IC50 worked out at 86.4 µM. In [7], this compound displayed an inhibition at 160 µM of 62.4%. In addition, in [8], the inhibition at 80 µM was found to be 47.2%. Moreover, the inhibition at 40 µM in data set [9] stood at 30.3%. In addition, 10 µM produced 11.4% inhibition in data set [10]. In data set [11], this compound registered an inhibition at 5 µM of 6.21%.
`COc1cc(CC(C)=O)c2c(=O)cc(C(=O)CCO)oc2c1` [SIAMCHROMONES B]: the selectivity ratio in data set [1] amounted to 16.3. For the same compound, half-maximal cytotoxicity in data set [2] (CC50) was put at 85.2 µg/mL (≈ 280 µM). For the same compound, the 50% effective concentration (EC50) in data set [3] is 5.22 µg/mL (≈ 17.2 µM). In data set [4], this compound showed an inhibition at 20 µM of 9.8%.
The matching figures for `COc1cc(CC(C)=O)c2c(=O)cc(CCCO)oc2c1` [SIAMCHROMONES C]: 6.87, 43.6 µg/mL (≈ 150 µM), 6.34 µg/mL (≈ 21.8 µM) and 8.6%.
The matching figures for `COc1cc(CC(C)=O)c2c(=O)cc(CCCOC(C)=O)oc2c1` [SIAMCHROMONES D]: > 107, > 200 µg/mL, 1.87 µg/mL (≈ 5.63 µM) and 7.5%.
On to `C/C=C/c1cc(=O)c2c(CC(C)=O)cc(O)cc2o1` [SIAMCHROMONES E], for which the selectivity ratio in data set [1] was 9.37. The compound further had a CC50 in [2] of 26.7 µg/mL (≈ 103 µM). The concentration for a half-maximal effect (EC50) in data set [3] stood at 2.85 µg/mL (≈ 11 µM). The same compound came in with an inhibition at 20 µM in [4] of 9.2%.
Take `CC1(C)C=Cc2c(cc(O)c3c(=O)cc(CCCO)oc23)O1` [SIAMCHROMONES F]: in [1], the selectivity ratio was determined as 68. Moreover, half-maximal cytotoxicity in data set [2] (CC50) was put at 196 µg/mL (≈ 650 µM). Moreover, the concentration giving a half-maximal response (EC50) in data set [3] is 2.89 µg/mL (≈ 9.56 µM). Also, the inhibition at 20 µM came to 42.7% in data set [5] and 35.3% in data set [4]. Besides, the IC50 in [6] was found to be 31.2 µM. Further, the inhibition at 160 µM in data set [7] was found to be 96.8%. For the same compound, 80 µM produced 89.2% inhibition in data set [8]. In addition, in [9], testing at 40 µM gave an inhibition of 61.4%. For the same compound, in [10], the inhibition at 10 µM turned out to be 26.7%. Also, in data set [11], the inhibition at 5 µM was determined as 13.5%.
Take `COc1cc2c(c3oc(CCCO)cc(=O)c13)C=CC(C)(C)O2` [SIAMCHROMONES G]: the selectivity ratio in data set [1] was > 23.6. In addition, the CC50 in data set [2] was > 200 µg/mL. Besides, in data set [3], the EC50 was found to be 8.46 µg/mL (≈ 26.7 µM). In addition, in data set [4], the inhibition at 20 µM worked out at 5.7%.
The matching figures for `Cc1cc(=O)c2c(O)c(C)c(O[C@@H]3O[C@H](CO)[C@@H](O)[C@H](O)[C@H]3O)c(C)c2o1` [UNCINOSIDE A]: 5.89, 22.8 µg/mL (≈ 59.6 µM), 3.87 µg/mL (≈ 10.1 µM) and 7.9%.
`CC(C)c1cc(=O)c2c(O)cc(O[C@@H]3O[C@H](CO)[C@@H](O)[C@H](O)[C@H]3O)cc2o1` [URACHROMONE A]: the selectivity ratio in [1] came out at 31. The compound also returned a CC50 in data set [2] of 69.5 µg/mL (≈ 182 µM). In [3], the EC50 came to 2.24 µg/mL (≈ 5.86 µM). Also, the inhibition at 20 µM in data set [5] amounted to 13.7%; in [4], 11.5%. In [6], this compound gave an IC50 of 156 µM. Also, the inhibition at 160 µM in data set [7] was found to be 50.9%. Also, the inhibition at 80 µM in data set [8] worked out at 30.7%. This compound returned an inhibition at 40 µM in data set [9] of 22.4%. In addition, at 10 µM the inhibition in data set [10] was 8.11%. For the same compound, the inhibition at 5 µM in data set [11] turned out to be 4.76%.
With `Cc1cn([C@H]2C[C@H](N=[N+]=[N-])[C@@H](CO)O2)c(=O)[nH]c1=O` [ZIDOVUDINE], the selectivity ratio in data set [1] was > 5880. The CC50 in [2] is > 200 µg/mL. Besides, the EC50 in data set [3] came to 0.034 µg/mL (≈ 0.127 µM).

As a reminder, the CC50 is the concentration giving 50% cytotoxicity. Read a low CC50 as greater toxicity to the cells. Broadly, the EC50 is the concentration at which the effect is half-maximal. As usually defined, the inhibition is the relative decrease from the control value, in per cent. For orientation: IC50 means the point on the concentration scale where inhibition reaches its midpoint. High values mean weaker potency in that assay, low ones greater potency in that assay.
